Assay results: ChEMBL document CHEMBL4152190, “Microwave-assisted one-pot synthesis of new phenanthrene fused-tetrahydrodibenzo-acridinones as potential cytotoxic and apoptosis inducing agents” (Eur J Med Chem, 2018)

Assays:
PC-3 = test: Cytotoxicity against human PC3 cells after 48 hrs by MTT assay; type: functional, cell-based; details: PC-3, 48 h
Method in brief: (§1)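 ATCC lines grown in DMEM or RPMI with 10% FBS and antibiotic-antimycotic, 37 °C, 5% CO2. Seeded at 3×10^4 cells/well, 24 h before dosing with vehicle (DMSO) controls. […] Cisplatin as reference.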

SK-OV-3 = test: Cytotoxicity against human SKOV3 cells after 48 hrs by MTT assay; type: functional, cell-based; details: SK-OV-3, 48 h; method in brief: as §1
HeLa = test: Cytotoxicity against human HeLa cells after 48 hrs by MTT assay; type: functional, cell-based; method in brief: as §1
HEK-293T = test: Cytotoxicity against human HEK293T cells after 48 hrs by MTT assay; type: cell-based; method in brief: as §1
HT-1080 = test: Cytotoxicity against human HT1080 cells after 48 hrs by MTT assay; type: functional, cell-based; details: HT-1080, 48 h; method in brief: as §1

Compound	IC50 (PC-3) [µM]	IC50 (SK-OV-3) [µM]	IC50 (HeLa) [µM]	IC50 (HEK-293T) [µM]	IC50 (HT-1080) [µM]
COc1cc2c3c(c4cc(OC)c(OC)cc4c2cc1OC)C(c1cccc2ccccc12)C1=C(CCCC1=O)N3 (stereo not given)	5.31	2.67	6.87	14.4	3.83
COc1cc2c3c(c4cc(OC)c(OC)cc4c2cc1OC)C(c1ccc(Cl)cc1)C1=C(CC(C)(C)CC1=O)N3 (stereo not given)	> 50	15.9	38.8	> 50	30.1
COc1cc2c3c(c4cc(OC)c(OC)cc4c2cc1OC)C(c1cccs1)C1=C(CCCC1=O)N3 (stereo not given)	5.89	2.35	2.46	15.5	3.78
COc1ccc(C2C3=C(CCCC3=O)Nc3c2c2cc(OC)c(OC)cc2c2cc(OC)c(OC)cc32)cc1 (stereo not given)	5.79	0.61	2.62	28.3	2.62
COc1cc2c3c(c4cc(OC)c(OC)cc4c2cc1OC)C(c1ccc(C(C)C)cc1)C1=C(CC(C)(C)CC1=O)N3 (stereo not given)	> 50	11.5	> 50	25.7	32.3
COc1cc2c3c(c4cc(OC)c(OC)cc4c2cc1OC)C(c1cc(OC)c(OC)c(OC)c1)C1=C(CC(C)(C)CC1=O)N3 (stereo not given)	8.9	10.8	12.1	29.2	16.3
COc1cc2c3c(c4cc(OC)c(OC)cc4c2cc1OC)C(c1cc(OC)c(O)c(OC)c1)C1=C(CC(C)(C)CC1=O)N3 (stereo not given)	6.84	6.5	9.42	> 50	7.64
COc1ccc(C2C3=C(CCCC3=O)Nc3c2c2cc(OC)c(OC)cc2c2cc(OC)c(OC)cc32)cc1OC (stereo not given)	> 50	11.5	> 50	> 50	25.7
COc1ccc(C2C3=C(CC(C)(C)CC3=O)Nc3c2c2cc(OC)c(OC)cc2c2cc(OC)c(OC)cc32)cc1OC (stereo not given)	17.6	13.7	28.1	43.5	21.3
